Test [1] deals with PBMC. Put plainly: Immunosuppressive activity in anti-CD3/anti-CD28-induced human PBMC after 96 hrs by flow cytometry. It is filed as functional, cell-based. An outline of the steps:
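Healthy-donor PBMCs isolated by Lymphoprep density-gradient centrifugation, held in complete medium at 10⁶ cells/mL. Stimulated with plate-bound anti-CD3 (2 μg/mL) plus soluble anti-CD28 (1 μg/mL) monoclonal antibodies. Incubated 96 h with varying compound concentrations in DMSO (less than 0.025%) or vehicle alone. Proliferation measured by flow cytometry.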
(In flow cytometry, cells or beads pass a laser one at a time.)

Test [2] deals with PBMC. Put plainly: Cytotoxicity against human PBMC after 96 hrs by flow cytometry. The format is cell-based. A digest of the protocol:
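PBMCs isolated from healthy donors by Lymphoprep density-gradient centrifugation and resuspended in complete medium. Cells at 10⁶ cells/mL incubated without stimulation for 96 h with different concentrations of compound or vehicle alone. Cell survival read by flow cytometry.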

pIC50: −log10 of the molar value. Bounds are passed on as bounds.

What is called pIC50 is −log10 of the IC50, conventionally taken in molar units. A lower pIC50 goes with a high IC50.

As to `CC(=O)OC[C@]12[C@H](OC(C)=O)[C@H](OC(C)=O)[C@@H]3[C@@H](OC(C)=O)[C@@]14O[C@@]3(C)COC(=O)c1cccnc1CC[C@](C)(OC(=O)c1ccoc1)C(=O)O[C@@H]([C@H](OC(=O)c1ccoc1)[C@@H]2OC(C)=O)[C@]4(C)O`, the negative logarithm of the IC50 (pIC50) in the test with PBMC [1] is 5.31; with PBMC [2] it was 4.58.

`CC(=O)OC[C@]12[C@H](OC(C)=O)[C@H](OC(C)=O)[C@@H]3[C@@H](OC(C)=O)[C@@]14O[C@@]3(C)COC(=O)c1cccnc1CCC(C)(O)C(=O)O[C@@H]([C@H](OC(C)=O)[C@@H]2OC(C)=O)[C@]4(C)O` (some centres not stated) [ALATUSININE]: the results for the pIC50 in the test on PBMC [1] and with PBMC [2] were 4.34 and 4.12, respectively.

Take `CC(=O)O[C@@H]1[C@@H]2[C@@H](OC(C)=O)[C@@]34O[C@@]2(C)COC(=O)c2cccnc2CC[C@](C)(OC(=O)c2ccoc2)C(=O)O[C@@H]([C@H](O)[C@H](O)[C@@]3(CO)[C@@H]1O)[C@]4(C)O`: the figures for the pIC50 in the test on PBMC [1] and in the test with PBMC [2] were 5.06 and below 4.00, respectively.

In the case of `CC1(C)O[C@]23[C@H](OC(=O)c4cccnc4)[C@H]1C[C@@H](OC(=O)/C=C\c1ccccc1)[C@]2(CO)[C@@H](OC(=O)c1ccccc1)CC[C@]3(C)O`, the pIC50 with PBMC [1] is 4.61; with PBMC [2], 4.24.

On to `CC(=O)OC[C@]12[C@H](OC(C)=O)[C@H](OC(C)=O)[C@@H]3[C@@H](O)[C@@]14O[C@@]3(C)COC(=O)c1cccnc1[C@@H](C)[C@H](C)C(=O)O[C@@H]([C@H](OC(=O)c1ccccc1)[C@@H]2OC(C)=O)[C@]4(C)O`, for which the negative logarithm of the IC50 (pIC50) in the test on PBMC [1] is 4.48; in the test with PBMC [2], 4.25.

For the molecule `COc1c(C)c2c(c(O)c1C/C=C(\C)CCC(=O)O)C(=O)OC2` [MYCOPHENOLIC ACID], the pIC50 is 6.74 in the test with PBMC [1] and below 4.00 in the test with PBMC [2].

The record behind these values is ChEMBL document CHEMBL3352530, “Nitrogen-containing dihydro-β-agarofuran derivatives from Tripterygium wilfordii” (J Nat Prod, 2014).
